Measured values: ChEMBL document CHEMBL1142636 (2000)

Experiments:
UO-31 = experiment: Growth inhibition of human UO31 cells; type: functional
Summary of the method: (§1)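 Tested at the NCI in its human disease-oriented in vitro screen of 60 tumour cell lines, following the Monks et al. methods. Activity is expressed as GI50, given as log molar values.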

TK-10 = experiment: Growth inhibition of human TK10 cells; type: functional; summary of the method: as §1
SN12C = experiment: Growth inhibition of human SN12C cells; type: functional; summary of the method: as §1
RXF 393 = experiment: Growth inhibition of human […] cells; type: functional
ACHN = experiment: Growth inhibition of human ACHN cells; type: functional
786-0 = experiment: Growth inhibition of human 786-0 cells; type: functional
SK-OV-3 = experiment: Growth inhibition of human SK-OV-3 cells; type: functional; summary of the method: as §1
[1] = Growth inhibition of human OVACR8 cells; type: functional
[2] = Growth inhibition of human OVACR5 cells; type: functional
[3] = Growth inhibition of human OVACR4 cells; type: functional
[4] = Growth inhibition of human […] cells; type: functional
IGROV-1 = experiment: Growth inhibition of human IGROV1 cells; type: functional
UACC-62 = experiment: Growth inhibition of human UACC62 cells; type: functional; summary of the method: as §1
SK-MEL-5 = experiment: Growth inhibition of human SK-MEL-5 cells; type: functional; summary of the method: as §1
SK-MEL-28 = experiment: Growth inhibition of human SK-MEL-28 cells; type: functional; summary of the method: as §1
SK-MEL-2 = experiment: Growth inhibition of human SK-MEL-2 cells; type: functional; summary of the method: as §1
M19-MEL = experiment: Growth inhibition of human M19-MEL cells; type: functional
M14 = experiment: Growth inhibition of human M14 cells; type: functional
Malme-3M = experiment: Growth inhibition of human MALME-3M cells; type: functional
LOX IMVI = experiment: Growth inhibition of human LOX IMVI cells; type: functional
XF498 = experiment: Growth inhibition of human XF498 cells; type: functional; summary of the method: as §1
U-251 = experiment: Growth inhibition of human U251 cells; type: functional; summary of the method: as §1
SNB-75 = experiment: Growth inhibition of human SNB75 cells; type: functional; summary of the method: as §1
SNB-19 = experiment: Growth inhibition of human SNB19 cells; type: functional; summary of the method: as §1
SF-539 = experiment: Growth inhibition of human SF539 cells; type: functional; summary of the method: as §1
SF-268 = experiment: Growth inhibition of human SF268 cells; type: functional; summary of the method: as §1
SW-620 = experiment: Growth inhibition of human SW620 cells; type: functional; summary of the method: as §1
KM-20L2 = experiment: Growth inhibition of human KM20L2 cells; type: functional
KM12 = experiment: Growth inhibition of human KM12 cells; type: functional
HT-29 = experiment: Growth inhibition of human HT29 cells; type: functional
HCT-15 = experiment: Growth inhibition of human HCT15 cells; type: functional
HCT-116 = experiment: Growth inhibition of human HCT116 cells; type: functional
HCC 2998 = experiment: Growth inhibition of human HCC2998 cells; type: functional
DLD-1 = experiment: Growth inhibition of human DLD1 cells; type: functional
COLO 205 = experiment: Growth inhibition of human COLO205 cells; type: functional
DMS-273 = experiment: Growth inhibition of human DMS273 cells; type: functional
[5] = Growth inhibition of human DMS144 cells; type: functional
[6] = Growth inhibition of human LXFL529 cells; type: functional; settings: LXFL 529
NCI-H522 = experiment: Growth inhibition of human NCI-H522 cells; type: functional
NCI-H460 = experiment: Growth inhibition of human NCI-H460 cells; type: functional
NCI-H322M = experiment: Growth inhibition of human NCI-H322M cells; type: functional
NCI-H226 = experiment: Growth inhibition of human NCI-H226 cells; type: functional
HOP-92 = experiment: Growth inhibition of human HOP92 cells; type: functional
HOP-62 = experiment: Growth inhibition of human HOP62 cells; type: functional
HOP-18 = experiment: Growth inhibition of human HOP18 cells; type: functional
A549 = experiment: Growth inhibition of human A549 cells; type: functional
SR = experiment: Growth inhibition of human SR cells; type: functional; summary of the method: as §1
[7] = Growth inhibition of human RPMI8266 cells; type: functional
K562 = experiment: Growth inhibition of human K562 cells; type: functional
[8] = Growth inhibition of human HL60(TB) cells; type: functional, HL-60(TB); settings: HL-60
CCRF-CEM = experiment: Growth inhibition of human CCRF-CEM cells; type: functional

Compound: COc1cc(C)cc2c1[nH]c1ccccc12 [MURRAYAFOLINE A]
- GI50 (UO-31): 15.1 µM
- GI50 (TK-10): 25.1 µM
- GI50 (SN12C): 14.1 µM
- GI50 (RXF 393): 9.33 µM
- GI50 (ACHN): 23.4 µM
- GI50 (786-0): 9.33 µM
- GI50 (SK-OV-3): 20.9 µM
- GI50 [1]: 7.41 µM
- GI50 [2]: 24.5 µM
- GI50 [3]: 25.1 µM
- GI50 [4]: 8.91 µM
- GI50 (IGROV-1): 14.8 µM
- GI50 (UACC-62): 15.1 µM
- GI50 (SK-MEL-5): 9.12 µM
- GI50 (SK-MEL-28): 16.2 µM
- GI50 (SK-MEL-2): 7.41 µM
- GI50 (M19-MEL): 18.2 µM
- GI50 (M14): 7.24 µM
- GI50 (Malme-3M): 8.13 µM
- GI50 (LOX IMVI): 12.6 µM
- GI50 (XF498): 22.4 µM
- GI50 (U-251): 10.5 µM
- GI50 (SNB-75): 25.1 µM
- GI50 (SNB-19): 25.1 µM
- GI50 (SF-539): 6.03 µM
- GI50 (SF-268): 14.5 µM
- GI50 (SW-620): 8.32 µM
- GI50 (KM-20L2): 7.59 µM
- GI50 (KM12): 8.13 µM
- GI50 (HT-29): 7.76 µM
- GI50 (HCT-15): 7.41 µM
- GI50 (HCT-116): 11.5 µM
- GI50 (HCC 2998): 14.8 µM
- GI50 (DLD-1): 10.5 µM
- GI50 (COLO 205): 12.3 µM
- GI50 (DMS-273): 7.76 µM
- GI50 [5]: 9.55 µM
- GI50 [6]: 18.2 µM
- GI50 (NCI-H522): 4.27 µM
- GI50 (NCI-H460): 7.76 µM
- GI50 (NCI-H322M): 12.9 µM
- GI50 (NCI-H226): 8.51 µM
- GI50 (HOP-92): 23.4 µM
- GI50 (HOP-62): 6.31 µM
- GI50 (HOP-18): 0.288 µM
- GI50 (A549): 1.15 µM
- GI50 (SR): 10.2 µM
- GI50 [7]: 8.71 µM
- GI50 (K562): 25.1 µM
- GI50 [8]: 6.92 µM
- GI50 (CCRF-CEM): 15.5 µM
